Experimental data reported in ChEMBL document CHEMBL1130233, “N6-cyclopentyl-3'-substituted-xylofuranosyladenosines: a new class of non-xanthine adenosine A1 receptor antagonists” (J Med Chem, 1997).

Experiments:
Adenosine receptor A1 [1] = molecular target: T1, Adenosine receptor A1 (Rattus norvegicus, UniProt P25099); experiment: Affinity for adenosine A1 receptor was determined, in the presence of GTP in rat brain cortex; assay type: tissue-based
T1 sequence (P25099 whole entry): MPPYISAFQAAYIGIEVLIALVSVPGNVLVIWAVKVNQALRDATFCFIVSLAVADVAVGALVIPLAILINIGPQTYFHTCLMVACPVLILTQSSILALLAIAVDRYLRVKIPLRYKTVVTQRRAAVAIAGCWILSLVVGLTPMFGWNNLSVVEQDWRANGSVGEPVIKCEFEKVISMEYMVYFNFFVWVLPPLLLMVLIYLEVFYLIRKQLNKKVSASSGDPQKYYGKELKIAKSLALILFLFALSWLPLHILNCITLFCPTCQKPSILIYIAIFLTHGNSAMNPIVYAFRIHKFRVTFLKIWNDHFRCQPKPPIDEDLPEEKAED
In short: (§1)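 Rat cerebral cortex membranes were used for displacement of the tritiated antagonist [3H]DPCPX. Assays were run with and without 1 mM GTP, and Ki values were derived from the displacement data. GTP shift is the apparent Ki with GTP divided by the apparent Ki without GTP. There were three or four independent experiments, each in duplicate.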

Adenosine receptor A1 [2] = molecular target: T1, Adenosine receptor A1; experiment: Affinity for adenosine A1 receptor was determined, in the absence of GTP in rat cortical membrane.; assay type: cell membranes
In short: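 Rat cerebral cortex membranes were used for displacement of the tritiated antagonist [3H]DPCPX. GTP shift is the apparent Ki with GTP divided by the apparent Ki without GTP. There were three or four independent experiments, each in duplicate.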

[3] = molecular target: Adenosine receptor A2a (Rattus norvegicus) (UniProt P30543); experiment: Affinity for adenosine A2a receptor of rat striatal membrane using [3H]-CGS- 21680 at 10e-5 M
In short: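 On rat striatal membranes with [3H]CGS 21680 as radioligand, the value is the percentage of radioligand still bound to the receptor in the presence of 10⁻⁵ M test ligand.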

[4] = molecular target: T2, Adenosine receptor A1 (Rattus norvegicus) (UniProt P25099); experiment: GTP shift ratio of the apparent Ki values in the presence and absence of GTP.; in short: as §1
T2 sequence (whole entry): T1 sequence (P25099 whole entry)

Adenosine receptor A2a = Adenosine receptor A2a (Rattus norvegicus, UniProt P30543); experiment: Affinity for adenosine A2a receptor was determined on rat striatal membrane using [3H]-CGS- 21680 as radioligand; parameters: species or system Striatum
In short: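 Rat striatal membranes were used for displacement of [3H]CGS 21680 as radioligand, and Ki values were derived from the displacement data. There were three or four independent experiments, each performed in duplicate.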

Adenosine receptor A2a, sequence (P30543 whole entry): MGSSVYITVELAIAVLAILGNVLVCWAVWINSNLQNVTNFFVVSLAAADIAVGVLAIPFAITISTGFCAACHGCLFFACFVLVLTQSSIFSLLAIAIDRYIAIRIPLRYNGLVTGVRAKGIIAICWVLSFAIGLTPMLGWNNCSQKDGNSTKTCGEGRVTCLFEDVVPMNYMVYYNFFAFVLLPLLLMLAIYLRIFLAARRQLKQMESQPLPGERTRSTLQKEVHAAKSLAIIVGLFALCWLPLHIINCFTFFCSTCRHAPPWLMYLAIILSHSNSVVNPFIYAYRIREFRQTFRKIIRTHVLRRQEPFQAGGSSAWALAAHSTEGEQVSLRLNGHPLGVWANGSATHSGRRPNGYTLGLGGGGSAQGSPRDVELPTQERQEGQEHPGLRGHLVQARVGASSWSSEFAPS
Adenosine receptor A2a (Rattus norvegicus), sequence (P30543 whole entry): as above

Ki (Adenosine receptor A1 [1]) [nM] | Ki (Adenosine receptor A1 [2]) [nM] | percent radioligand bound [3] [%] | Ratio [4] | Ki (Adenosine receptor A2a) [nM] | SMILES
770 | 850 | 50 | 0.95 |  | O=C(Cc1ccccc1)N[C@H]1C(CO)OC(n2cnc3c(NC4CCCC4)ncnc32)C1O (stereo partly drawn)
5740 | 7840 |  | 0.73 | 4660 | Nc1ncnc2c1ncn2C1OC(CO)[C@H](NC(=O)CCCCc2ccccc2)C1O (stereo partly drawn)
68 | 83 |  | 0.84 | 790 | Cc1ccc(C(=O)N[C@H]2C(CO)OC(n3cnc4c(NC5CCCC5)ncnc43)C2O)cc1 (stereo partly drawn)
11200 | 8470 |  | 1.4 | 2410 | [N-]=[N+]=N[C@@H]1[C@@H](O)[C@H](n2cnc3c(NC4CCCC4)ncnc32)O[C@@H]1CO
150 | 190 | 74 | 0.8 |  | O=C(CCCC1CCCCC1)N[C@H]1C(CO)OC(n2cnc3c(NC4CCCC4)ncnc32)C1O (stereo partly drawn)
130 | 200 |  | 0.77 | 770 | COc1ccc(C(=O)N[C@H]2C(CO)OC(n3cnc4c(NC5CCCC5)ncnc43)C2O)cc1 (stereo partly drawn)
 |  |  | 2.1 |  | Nc1ncnc2c1ncn2[C@@H]1O[C@H](CO)C[C@H]1O
 |  |  | 4.3 |  | OC[C@@H]1C[C@@H](O)[C@H](n2cnc3c(NC4CCCC4)ncnc32)O1
11100 | 10900 |  | 1.1 | 2470 | Nc1ncnc2c1ncn2[C@@H]1OC(CO)[C@H](NC(=O)c2ccccc2)[C@H]1O (single isomer, unassigned)
 |  |  | 0.8 | 2760 | O=C(N[C@H]1C(CO)O[C@@H](n2cnc3c(NC4CCCC4)ncnc32)[C@@H]1O)c1ccccc1 (single isomer, unassigned)
2680 | 3590 |  | 0.75 | 1770 | Nc1ncnc2c1ncn2[C@@H]1OC(CO)[C@H](NC(=O)CCCC2CCCCC2)[C@H]1O (single isomer, unassigned)
12600 |  |  | 0.74 | 11800 | Nc1ncnc2c1ncn2[C@@H]1OC(CO)[C@H](NC(=O)CCOc2ccccc2)[C@H]1O (single isomer, unassigned)
350 | 370 |  | 0.99 | 7940 | O=C(CCc1ccccc1)N[C@H]1C(CO)O[C@@H](n2cnc3c(NC4CCCC4)ncnc32)[C@@H]1O (single isomer, unassigned)
100 | 130 |  | 0.94 | 650 | O=C(CCCc1ccccc1)N[C@H]1C(CO)O[C@@H](n2cnc3c(NC4CCCC4)ncnc32)[C@@H]1O (single isomer, unassigned)
81 | 110 |  | 0.87 | 580 | O=C(N[C@H]1C(CO)O[C@@H](n2cnc3c(NC4CCCC4)ncnc32)[C@@H]1O)c1ccc(Cl)cc1 (single isomer, unassigned)
 |  |  | 0.73 | 2020 | O=C(N[C@H]1C(CO)O[C@@H](n2cnc3c(NC4CCCC4)ncnc32)[C@@H]1O)c1ccc(Cl)c(Cl)c1 (single isomer, unassigned)
740 | 820 |  | 0.91 | 6850 | O=C(N[C@H]1C(CO)O[C@@H](n2cnc3c(NC4CCCC4)ncnc32)[C@@H]1O)c1ccc([N+](=O)[O-])cc1 (single isomer, unassigned)
200 | 240 |  | 0.83 | 4230 | O=C(CCCCc1ccccc1)N[C@H]1C(CO)O[C@@H](n2cnc3c(NC4CCCC4)ncnc32)[C@@H]1O (single isomer, unassigned)
 |  |  | 0.73 | 3680 | Cc1ccc(C(=O)N[C@H]2C(CO)O[C@@H](n3cnc4c(NC5CCCC5)ncnc43)[C@@H]2O)cc1C (single isomer, unassigned)
